Consider 21 compounds from ChEMBL document CHEMBL4138194, “Synthesis of unprecedented steroidal spiro heterocycles as potential antiproliferative drugs” (Eur J Med Chem, 2018).

Some results are limits rather than exact numbers.

Data set [1] deals with HeLa. Briefly: Antiproliferative activity against human HeLa cells after 48 hrs by SRB assay. Format: functional. The procedure, abridged:
(§1)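 Seeded at 2 500 cells/well, per doubling time. Compounds were dissolved in DMSO at 400× the top test concentration and tested in triplicate at dilutions spanning 1–100 µM, starting day 1 after plating, with 0.25% v/v DMSO as control. After 48 h, cells were fixed with cold TCA for 60 min at 4 °C, then SRB-stained. Background-corrected OD was read at 530 nm, and percentage growth was calculated against untreated cells using T0 and end-point OD (NCI formulas).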
A general note: In SRB staining, fixed cells bind dye roughly in proportion to their protein.

The subject of data set [2] is SW1573. Briefly: Antiproliferative activity against human SW1573 cells after 48 hrs by SRB assay. Format: functional. Particulars: SW1573, 48 h. The procedure, abridged:
as §1

The subject of data set [3] is WiDr. Briefly: Antiproliferative activity against human WiDr cells after 48 hrs by SRB assay. The data set is classed as functional. The procedure, abridged:
(§2)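 Plated at 5 000 cells/well, per doubling time. Compounds were dissolved in DMSO at 400× the maximum final concentration and tested in triplicate between 1 and 100 µM for 48 h, beginning day 1 after plating, with 0.25% v/v DMSO as control. Cells were then TCA-fixed for 60 min at 4 °C and SRB-stained. Background-corrected OD was read at 530 nm, and percentage growth was derived against untreated control from start and end OD (NCI formulas).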

The test system of data set [4] is A549. The data set can be described thus: Antiproliferative activity against human A549 cells after 48 hrs by SRB assay. The data set is classed as functional. The note with it: A549, 48 h. The procedure, abridged:
as §1

Data set [5] concerns T47D. The data set can be described thus: Antiproliferative activity against human T47D cells after 48 hrs by SRB assay. The data set is classed as functional. The method, boiled down: as §2
Data set [6] concerns HBL-100. The data set can be described thus: Antiproliferative activity against human HBL100 cells after 48 hrs by SRB assay. The data set is classed as functional. Particulars: HBL-100, 48 h. The procedure, abridged:
as §1

A short description of data set [7]: Cytotoxicity against human hTERT-BJ cells assessed as cell growth inhibition after 48 hrs SRB assay. Format: cell-based. The procedure, abridged:
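BJ-hTert cells were seeded at 10 000/well and exposed from day 1 for 48 h to compounds in triplicate across 1–100 µM. DMSO stocks were 400× the top concentration, with a 0.25% v/v DMSO control. Cells were fixed with ice-cold TCA for 60 min at 4 °C and SRB-stained. Background-corrected OD was read at 530 nm, and percentage growth was computed relative to untreated cells using T0 and final OD (NCI formulas).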

One may read the GI50 as the concentration giving 50% growth inhibition. Regarding `CCCCNC(=S)NC[C@]1(O)CC[C@H]2[C@@H]3CC[C@H]4C[C@@H](O)CC[C@]4(C)[C@H]3CC[C@@]21C`, the GI50 in data set [1] was found to be 14 µM; in data set [2], 9.4 µM; in data set [3], 4.5 µM; in data set [4], 12 µM; in data set [5], 5.8 µM; in data set [6], 13 µM.
For the compound `COC(=O)NC[C@]1(O)CC[C@H]2[C@@H]3CCc4cc(O)ccc4[C@H]3CC[C@@]21C`, the GI50 worked out at 3.5 µM in data set [1]; 5.9 µM in data set [2]; 4.9 µM in data set [3]; 6.8 µM in data set [4]; 4.3 µM in data set [5]; 4 µM in data set [6].
For `C[C@]12CC[C@@H]3c4ccc(O)cc4CC[C@H]3[C@@H]1CC[C@@]21CN=C(Nc2ccccc2)O1`, the GI50 in data set [1] was determined as 3.3 µM; in data set [2], 3.4 µM; in data set [3], 2.6 µM; in data set [4], 2.6 µM; in data set [5], 2.6 µM; in data set [6], 4.4 µM. Also, the GI50 at 48 h in data set [7] worked out at 1.4 µM.
For `C[C@]12CC[C@H](O)C[C@@H]1CC[C@@H]1[C@@H]2CC[C@@]2(C)[C@H]1CC[C@@]21CNC(=O)O1`, the GI50 in data set [1] amounted to 4 µM; in data set [2] it was 6 µM; in data set [3], 3.8 µM; in data set [4] it was 3.7 µM; in data set [5], 4.5 µM; in data set [6], 10 µM. The GI50 at 48 h in data set [7] was less than 1 µM.
On to `CCCCNC1=NC[C@@]2(CC[C@H]3[C@@H]4CC[C@H]5C[C@@H](O)CC[C@]5(C)[C@H]4CC[C@@]32C)O1`, for which the GI50 in data set [1] is 1.6 µM; in data set [2], 1.2 µM; in data set [3] it was 0.87 µM; in data set [4] it was 1.4 µM; in data set [5] it was 1.2 µM; in data set [6], 2.1 µM. Also, in data set [7], the GI50 at 48 h was less than 1 µM.
On to `C[C@]12CC[C@@H]3c4ccc(OCc5ccccc5)cc4CC[C@H]3[C@@H]1CC[C@@]2(O)CN=[N+]=[N-]`, for which the GI50 came out at 2.9 µM in data set [1]; 29 µM in data set [2]; 2.4 µM in data set [3]; 13 µM in data set [4]; 4.1 µM in data set [5]; 22 µM in data set [6].
Regarding `C[C@]12CC[C@H](O)C[C@@H]1CC[C@@H]1[C@@H]2CC[C@@]2(C)[C@H]1CC[C@@]2(O)CN=[N+]=[N-]`, the GI50 in data set [1], in data set [2], in data set [3], in data set [4], in data set [5] and in data set [6] was greater than 100 µM in each case.
Regarding `C[C@]12CC[C@H](O)C[C@@H]1CC[C@@H]1[C@@H]2CC[C@@]2(C)[C@H]1CC[C@@]2(O)CNC(=S)NC1CCCCC1`, the GI50 in data set [1] amounted to 21 µM; in data set [2], 15 µM; in data set [3] it was 18 µM; in data set [4], 16 µM; in data set [5], 18 µM; in data set [6], 18 µM.
For the compound `C[C@]12CC[C@@H]3c4ccc(O)cc4CC[C@H]3[C@@H]1CC[C@@]2(O)CNC(=S)NC1CCCCC1`, the GI50 in data set [1] came to 3.3 µM; in data set [2] it was 14 µM; in data set [3], 2.8 µM; in data set [4] it was 4.5 µM; in data set [5], 3.9 µM; in data set [6], 5.1 µM.
For the compound `C[C@]12CC[C@@H]3c4ccc(O)cc4CC[C@H]3[C@@H]1CC[C@@]2(O)CNC(=S)Nc1ccccc1`, the GI50 was found to be 6.3 µM in data set [1]; 21 µM in data set [2]; 4.5 µM in data set [3]; 9.8 µM in data set [4]; 5.7 µM in data set [5]; 15 µM in data set [6].
`COC(=O)NC[C@]1(O)CC[C@H]2[C@@H]3CC[C@H]4C[C@@H](O)CC[C@]4(C)[C@H]3CC[C@@]21C`: the GI50 is 70 µM in data set [1]; 92 µM in data set [2]; 39 µM in data set [3]; 38 µM in data set [4]; 41 µM in data set [5]; 99 µM in data set [6].
In the case of `C[C@]12CC[C@H](O)C[C@@H]1CC[C@@H]1[C@@H]2CC[C@@]2(C)[C@H]1CC[C@@]2(O)CNC(=S)Nc1ccccc1`, the GI50 in data set [1] was 27 µM; in data set [2], 27 µM; in data set [3], 17 µM; in data set [4], 29 µM; in data set [5], 34 µM; in data set [6], 27 µM.
Regarding `C[C@]12CC[C@@H]3c4ccc(O)cc4CC[C@H]3[C@@H]1CC[C@@]21CNC(=O)O1`, the GI50 came out at 1.3 µM in data set [1]; 18 µM in data set [2]; 9.2 µM in data set [3]; 5.4 µM in data set [4]; 4.4 µM in data set [5]; 6.3 µM in data set [6].
As to `C[C@]12CC[C@@H]3c4ccc(O)cc4CC[C@H]3[C@@H]1CC[C@@]21CN=C(NC2CCCCC2)O1`, the GI50 worked out at 1.3 µM in data set [1]; 1.5 µM in data set [2]; 0.34 µM in data set [3]; 1.1 µM in data set [4]; 0.71 µM in data set [5]; 1.5 µM in data set [6]. In data set [7], the GI50 at 48 h was less than 1 µM.
`C[C@]12CC[C@H](O)C[C@@H]1CC[C@@H]1[C@@H]2CC[C@@]2(C)[C@H]1CC[C@@]2(O)CN`: the GI50 in data set [1] turned out to be 22 µM; in data set [2], 19 µM; in data set [3], 25 µM; in data set [4] it was 17 µM; in data set [5], 21 µM; in data set [6], 20 µM.
In the case of `C[C@]12CC[C@H](O)C[C@@H]1CC[C@@H]1[C@@H]2CC[C@@]2(C)[C@H]1CC[C@@]21CN=C(NC2CCCCC2)O1`, the GI50 in data set [1] amounted to 1.6 µM; in data set [2], 1.5 µM; in data set [3] it was 0.96 µM; in data set [4], 1.5 µM; in data set [5] it was 1.2 µM; in data set [6], 2 µM. The GI50 at 48 h in data set [7] was 1.2 µM.
Consider `C[C@]12CC[C@@H]3c4ccc(O)cc4CC[C@H]3[C@@H]1CC[C@@]2(O)CN`, for which the GI50 in data set [1] was 27 µM; in data set [2] it was 43 µM; in data set [3], 22 µM; in data set [4], 39 µM; in data set [5] it was 30 µM; in data set [6], 34 µM.
In the case of `CCCCNC(=S)NC[C@]1(O)CC[C@H]2[C@@H]3CCc4cc(O)ccc4[C@H]3CC[C@@]21C`, the GI50 in data set [1] was determined as 4.2 µM; in data set [2] it was 15 µM; in data set [3], 4.4 µM; in data set [4], 4.8 µM; in data set [5] it was 3.9 µM; in data set [6] it was 7.2 µM.
In the case of `CCCCNC1=NC[C@@]2(CC[C@H]3[C@@H]4CCc5cc(O)ccc5[C@H]4CC[C@@]32C)O1`, the GI50 in data set [1] was 2.1 µM; in data set [2], 2.2 µM; in data set [3], 0.34 µM; in data set [4], 1.4 µM; in data set [5], 0.45 µM; in data set [6], 2.9 µM. Moreover, the GI50 at 48 h in data set [7] was less than 1 µM.
For the compound `C[C@]12CC[C@H](O)CC1=CC[C@@H]1[C@@H]2CC[C@]2(C)C(c3cccnc3)=CC[C@@H]12` [ABIRATERONE], the GI50 is 7.9 µM in data set [1]; 85 µM in data set [2]; 42 µM in data set [3]; 95 µM in data set [4]; 24 µM in data set [5]; greater than 100 µM in data set [6]. Further, in data set [7], the GI50 at 48 h came out at 4.5 µM.
Consider `C[C@]12CC[C@H](O)CC1=CC[C@@H]1[C@@H]2CC[C@]2(C)C(n3cnc4ccccc43)=CC[C@@H]12` [GALETERONE], for which the GI50 in data set [1] was 5.3 µM; in data set [2], 3.9 µM; in data set [3], 2.7 µM; in data set [4] it was 3.9 µM; in data set [5] it was 2.1 µM; in data set [6] it was 10 µM. For the same compound, the GI50 at 48 h in data set [7] came to 5 µM.
